Results published in the RNAGym collection of RNA variant scans (doi:10.1002/anie.201605470).

B1: Osa-1-4 twister ribozyme (parent)
chain: CCGCCUAACACUGCCAAUGCCGGUCCCAAGCCCGGAUAAAAGUGGAGGGGGCGG

Variants of: B1
Assay: self-cleavage, relative activity (ratio to wild type); higher = more cleavage; co-transcriptional
Summary of the method: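 The 48 positions downstream of the cleavage site in a DNA template for a 54-nucleotide Oryza sativa twister ribozyme carried 97 % wild-type base and 1 % of each other base. After in vitro transcription (2 h, 37 °C) with co-transcriptional self-cleavage, the RNA was reverse-transcribed with a template-switching oligonucleotide, PCR-amplified and deep-sequenced. Relative activity is the fraction cleaved, judged by reads with or without upstream sequence and normalised to wild type.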

Variant	self-cleavage
G30C U24A	0.03
G30C U24C	0.04
G30C U24G	0.01
A29U C14A	0.03
A29U C14U	0.05
A29U C14G	0.04
A29U G19C	0.03
A29U G19A	0.05
A29U G19U	0.05
A29G G34C	0.06
A29G G34U	0.05
A29G G34A	0.13
A29U A36U	0.17
A29U A36C	0.03
A29U A36G	0.24
G30U G44U	0.05
G30U G44A	0.04
G30U G44C	0.04
G30A G53C	0.03
G30A G53U	0.04
G30A G53A	0.03
A29U A8U	0.05
A29U A8C	0.04
A29U A8G	0.11

Variant	self-cleavage
A29G G35C	0.05
A29G G35A	0.24
A29G G35U	0.16
G30U G51C	0.03
G30U G51U	0.03
G30U G51A	0.05
A29G G47A	0.05
A29G G47U	0.03
A29G G47C	0.03
A29U C21A	0.05
A29U C21G	0.04
A29U C21U	0.15
G30U G53U	0.04
G30U G53A	0.04
G30U G53C	0.03
A29G G42C	0.06
A29G G42U	0.04
A29G G42A	0.06
G30C G44A	0.03
G30C G44U	0.04
G30C G44C	0.04
A29U U12G	0.04
A29U U12C	0.05
A29U U12A	0.08

Variant	self-cleavage
A29G G54U	0.37
A29G G54C	0.08
A29G G54A	0.15
A29U G53U	0.06
A29U G53A	0.07
A29U G53C	0.04
A29U A39C	0.05
A29U A39G	0.07
A29U A39U	0.07
A29U G54C	0.06
A29U G54A	0.09
A29U G54U	0.27
G30C G53A	0.04
G30C G53C	0.02
G30C G53U	0.04
A29U	0.21
G30U G50A	0.03
G30U G50C	0.05
G30U G50U	0.05
A29U G50C	0.04
A29U G50U	0.09
A29U G50A	0.13
A29G U12G	0.04
A29G U12C	0.08

Variant	self-cleavage
A29G U12A	0.1
A29U G51A	0.06
A29U G51C	0.05
A29U G51U	0.04
G30U G35C	0.03
G30U G35A	0.04
G30U G35U	0.04
A29G G30C	0.03
A29G G30U	0.04
A29G G30A	0.05
A29G G49C	0.04
A29G G49A	0.05
A29G G49U	0.04
A29U A38U	0.09
A29U A38C	0.08
A29U A38G	0.09
A29U G44U	0.07
A29U G44C	0.12
A29U G44A	0.06
A29G U18G	0.34
A29G U18A	0.23
A29G U18C	0.23
A29U C26U	0.07
A29U C26G	0.05

Variant	self-cleavage
A29U C26A	0.03
A29U G22C	0.04
A29U G22A	0.12
A29U G22U	0.08
G30A G45U	0.02
G30A G45C	0.02
G30A G45A	0.03
G30A U12A	0.03
G30A U12C	0.03
G30A U12G	0.02
G30U G54A	0.03
G30U G54C	0.03
G30U G54U	0.05
A29G G19U	0.07
A29G G19C	0.06
A29U C20U	0.21
A29U C20G	0.03
A29U C20A	0.12
A29U G47A	0.03
A29U G47C	0.03
A29U G47U	0.03
G30U G49U	0.03
G30U G49C	0.02
G30U G49A	0.02

Variant	self-cleavage
G30A G35C	0.03
G30A G35A	0.05
G30A G35U	0.04
G30C U12C	0.03
G30C U12A	0.06
G30C U12G	0.1
A29U C32A	0.04
A29U C32G	0.03
A29U C32U	0.03
A29U G45C	0.03
A29U G45U	0.03
A29U G45A	0.03
G30A G50U	0.04
G30A G50C	0.04
G30A G50A	0.04
G30C U43G	0.05
G30C U43C	0.04
G30C U43A	0.05
A29U U18C	0.13
A29U U18G	0.25
A29U U18A	0.12
A29U U37C	0.14
A29U U37A	0.16
A29U U37G	0.23

Variant	self-cleavage
G30A U43A	0.04
G30A U43G	0.04
G30A U43C	0.02
A29U A40U	0.06
A29U A40C	0.03
A29U A40G	0.08
A29G G45U	0.04
A29G G45C	0.03
A29G G45A	0.05
G30A G48A	0.01
G30A G48C	0.02
G30A G48U	0.01
A29U C11G	0.04
A29U C11U	0.08
A29U C11A	0.05
A29U G48C	0.03
A29U G48A	0.03
A29U G48U	0.03
G30C U37C	0.04
G30C U37A	0.03
G30C U37G	0.05
A29G G48U	0.03
A29G G48A	0.04
